Data: PubChem BioAssay AID2373 (NMMLSC, 2010)

Biological target: Cell division control protein 42 homolog (Homo sapiens) (UniProt P60953)
Assay: compound effect on Cdc42 GTP saturation binding, late-stage follow-up, mechanism study for Ras-family GTPase inhibitor project, biochemical, Mg buffer, varying GTP (AID 2373)
Settings: GST-Cdc42 beads, BODIPY-GTP binding, flow cytometry
Summary of the method: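 Assay system: GST-tagged human Cdc42 bound to glutathione beads. Times: 2 min compound preincubation, overnight 4 °C bead loading. Signal: flow cytometry, median bead fluorescence at 530 nm. Read-out basis: fitted GTP Bmax and Kd. Control set: DMSO vehicle.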

Cell division control protein 42 homolog (Homo sapiens), sequence (P60953 whole entry, looked up): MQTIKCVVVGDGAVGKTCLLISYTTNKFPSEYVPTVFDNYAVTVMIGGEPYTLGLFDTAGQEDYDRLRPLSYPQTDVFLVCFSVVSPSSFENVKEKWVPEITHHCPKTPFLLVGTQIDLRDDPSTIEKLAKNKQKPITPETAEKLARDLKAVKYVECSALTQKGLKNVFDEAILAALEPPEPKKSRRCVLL

Which GTP Bmax with compound (at 10 µM, stronger effect = lower value) does the source give for COc1ccc(C2CC(c3ccccc3)=NN2c2ccc(S(N)(=O)=O)cc2)cc1 (configuration not stated) here?
The GTP Bmax with compound was 2320.

And the Kd (measured here: GTP affinity with compound)?
The Kd was 16.7 nM.
